This note sets out measurements from ChEMBL document CHEMBL4811269, “Design, synthesis and antibacterial evaluation of novel C-11, C-9 or C-2'-substituted 3-O-descladinosyl-3-ketoclarithromycin derivatives” (Bioorg Med Chem Lett, 2021).

In brackets after ≈: the same amount, converted by molar mass.

Series [1] has as its system Staphylococcus aureus. The series is described as follows: Antibacterial activity against erythromycin-susceptible Staphylococcus aureus ATCC 25923 by broth microdilution method. Type of series: functional. The procedure, abridged: (§1)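 MIC determined by standard broth microdilution per NCCLS recommendations, read as minimal inhibitory concentration in µg/mL. Standard ATCC strains tested alongside the other panel strains, with clarithromycin and azithromycin as reference agents.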
Background: In broth dilution the organism is exposed to a series of concentrations in liquid medium.

Series [2] has as its system Streptococcus pneumoniae. The series is described as follows: Antibacterial activity against erythromycin-resistant Streptococcus pneumoniae B1 by broth microdilution method. Type of series: functional. The method in brief: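 MIC by standard NCCLS broth microdilution, reported in µg/mL. The strain expresses the ermB gene. Clarithromycin and azithromycin were run alongside as references.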

In series [3] the test system is Streptococcus pneumoniae. Kind of series: Antibacterial activity against erythromycin-resistant Streptococcus pneumoniae AB11 by broth microdilution method. Type of series: functional. The procedure, abridged:
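MIC by standard NCCLS broth microdilution, reported in µg/mL. The strain expresses the ermB and mefA genes. Clarithromycin and azithromycin were run alongside as references.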

For a further series, the system named is Bacillus subtilis. Kind of series: Antibacterial activity against penicillin-susceptible Bacillus subtilis ATCC9372 by broth microdilution method. The format is functional. The method in brief: as §1
Series [4] in a line: Chemical stability of the compound in pH 7.4 phosphate solution after 24 hrs by HPLC analysis. The format is physicochemical. As to conditions: buffer, pH 7.4, 24 h. The procedure, abridged:
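Compound held in phosphate solution (pH = 7.4) at 25 °C and monitored by HPLC over 24 h. Stability judged from change in peak area.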

The test system of another series is Streptococcus pyogenes. The series is described as follows: Antibacterial activity against erythromycin-resistant Streptococcus pyogenes R1 by broth microdilution method. The format is functional. The procedure, abridged: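 MIC by standard NCCLS broth microdilution, reported in µg/mL. The strain is a clinically isolated erythromycin-resistant strain. Clarithromycin and azithromycin were run alongside as references.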

In series [5] the test system is Staphylococcus aureus. The series is described as follows: Antibacterial activity against methicillin-resistant Staphylococcus aureus ATCC 43300 by broth microdilution method. The format is functional. The method in brief: (§2)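 MIC by standard NCCLS broth microdilution against resistant S. aureus strains, reported in µg/mL. Clarithromycin and azithromycin were run alongside as references.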

Series [6] concerns Staphylococcus aureus. Kind of series: Antibacterial activity against penicillin-resistant Staphylococcus aureus ATCC 31007 by broth microdilution method. The format is functional. The procedure, abridged:
as §2

The next series deals with Pseudomonas aeruginosa. Kind of series: Antibacterial activity against penicillin-susceptible Pseudomonas aeruginosa ATCC 27853 by broth microdilution method. Type of series: functional. The method in brief:
as §1

The MIC is the smallest concentration in the dilution series that meets the test's criterion for growth inhibition. Low readings indicate greater potency, high ones weaker potency. As to `CO[C@]1(C)C[C@@H](C)[C@H](OC(=O)c2ccccc2)[C@H](C)CN(C)CCOC(=O)[C@H](C)C(=O)[C@H](C)[C@H]1O[C@@H]1O[C@H](C)C[C@H](N(C)C)[C@H]1OC(=O)c1ccccc1`, the MIC is 128 µg/mL (≈ 170 µM) against Staphylococcus aureus [1]; > 256 µg/mL in the series with Streptococcus pneumoniae [2]; > 256 µg/mL with Streptococcus pneumoniae [3]; > 128 µg/mL against Bacillus subtilis; > 256 µg/mL in the series on Streptococcus pyogenes; > 256 µg/mL in the series with Staphylococcus aureus [5]. Further, the values for the MIC against Staphylococcus aureus [6] and in the series with Pseudomonas aeruginosa were > 256 µg/mL and > 128 µg/mL, respectively. In addition, in series [4], the Stabilty entry is “Stable”.

Consider `CO[C@]1(C)C[C@@H](C)[C@H](OC(=O)c2ccc(C)cc2)[C@H](C)CN(C)CCOC(=O)[C@H](C)C(=O)[C@H](C)[C@H]1O[C@@H]1O[C@H](C)C[C@H](N(C)C)[C@H]1OC(=O)c1ccc(C)cc1`, for which the minimal inhibitory concentration (MIC) in the series with Staphylococcus aureus [1] is 128 µg/mL (≈ 164 µM); with Streptococcus pneumoniae [2], > 256 µg/mL; with Streptococcus pneumoniae [3], > 256 µg/mL; in the series with Bacillus subtilis, > 128 µg/mL; with Streptococcus pyogenes it was > 256 µg/mL; in the series on Staphylococcus aureus [5], > 256 µg/mL. The values for the minimal inhibitory concentration (MIC) against Staphylococcus aureus [6] and against Pseudomonas aeruginosa were > 256 µg/mL and > 128 µg/mL, respectively. The Stabilty result in [4] was “Stable”.

As for `CO[C@]1(C)C[C@@H](C)[C@H](OC(=O)c2ccc(Cl)cc2)[C@H](C)CN(C)CCOC(=O)[C@H](C)C(=O)[C@H](C)[C@H]1O[C@@H]1O[C@H](C)C[C@H](N(C)C)[C@H]1OC(=O)c1ccc(Cl)cc1`, the MIC in the series on Staphylococcus aureus [1] was 128 µg/mL (≈ 156 µM); against Streptococcus pneumoniae [2], 128 µg/mL (≈ 156 µM); against Streptococcus pneumoniae [3], > 256 µg/mL; with Bacillus subtilis, > 128 µg/mL; against Streptococcus pyogenes, > 256 µg/mL; against Staphylococcus aureus [5], > 256 µg/mL. Besides, the MIC was > 256 µg/mL with Staphylococcus aureus [6] and > 128 µg/mL in the series with Pseudomonas aeruginosa. The Stabilty entry in series [4] is recorded as “Stable”.

`CO[C@]1(C)C[C@@H](C)[C@H](OC(=O)c2cccc(C(F)(F)F)c2)[C@H](C)CN(C)CCOC(=O)[C@H](C)C(=O)[C@H](C)[C@H]1O[C@@H]1O[C@H](C)C[C@H](N(C)C)[C@H]1OC(=O)c1cccc(C(F)(F)F)c1`: the MIC is 128 µg/mL (≈ 144 µM) against Staphylococcus aureus [1]; > 256 µg/mL against Streptococcus pneumoniae [2]; > 256 µg/mL in the series on Streptococcus pneumoniae [3]; > 128 µg/mL against Bacillus subtilis; > 256 µg/mL against Streptococcus pyogenes; > 256 µg/mL in the series with Staphylococcus aureus [5]. The MIC against Staphylococcus aureus [6] was > 256 µg/mL; with Pseudomonas aeruginosa it was > 128 µg/mL. Also, the Stabilty result in series [4] is “Stable”.

Consider `CC[C@H]1OC(=O)[C@H](C)[C@@H](O[C@H]2C[C@@](C)(OC)[C@@H](O)[C@H](C)O2)[C@H](C)[C@@H](O[C@@H]2O[C@H](C)C[C@H](N(C)C)[C@H]2O)[C@](C)(OC)C[C@@H](C)C(=O)[C@H](C)[C@@H](O)[C@]1(C)O` [CLARITHROMYCIN], for which the MIC against Staphylococcus aureus [1] was ≤ 0.25 µg/mL; in the series with Streptococcus pneumoniae [2], > 256 µg/mL; against Streptococcus pneumoniae [3], 256 µg/mL (≈ 342 µM); against Bacillus subtilis, ≤ 0.25 µg/mL; against Streptococcus pyogenes it was 256 µg/mL (≈ 342 µM); in the series on Staphylococcus aureus [5], > 256 µg/mL. Besides, the MIC in the series on Staphylococcus aureus [6] is > 256 µg/mL; against Pseudomonas aeruginosa, 16 µg/mL (≈ 21.4 µM).
